Screening results (PubChem BioAssay)
A selection: hits, their analogues and other compounds. The true share with any hit is near 4%.
BB579 growth dn = yeast BB579 growth reduction in restrictive medium. 140,000 tested, 0.51% active. S. cerevisiae BB579 growth, OD615, 48 h. AID 804. inhibition, % at 10 µM;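 active = inhibition above a set limit, 3 SD over the mean compound inhibition, cut at about 44% in these data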
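Test system: Saccharomyces cerevisiae DeaD strain BB579, replicative lifespan model yeast | Buffer or medium: Restrictive CSMM-D medium | Doses: One dose, 10 µM compound with 0.25% DMSO | Incubation: 48 h exposure, 30 °C | Detection: Culture absorbance at 615 nm | Control set: Amphotericin B at 10 µg/mL as positive control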
Measles CPE = protection of cells from measles virus. Measles virus-infected cells, CPE protection, absorbance. protection (pct of control), % at 4 µM. AID 841. 140,000 tested, 1.5% active; in the data active = protection mostly above about 24%, no sharp cut-off; inactive = mostly below about 26%
Mdm2 ligase inh = blocks human Mdm2 ubiquitin ligase activity; cell-based MDM2 ubiquitination luciferase reporter, 2 h; 0 = plate control, 100 = twice control, blank-subtracted; signal enhancement, % at 5 µM; 210,000 tested, 0.11% active;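 active = signal enhancement of 30% or more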;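 also: luminescence tracks abundance of the self-degrading MDM2-luciferase fusion protein; higher signal means inhibition of MDM2 E3 ligase activity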
Target sequence (Q00987 whole entry, looked up, the tested form may be a part): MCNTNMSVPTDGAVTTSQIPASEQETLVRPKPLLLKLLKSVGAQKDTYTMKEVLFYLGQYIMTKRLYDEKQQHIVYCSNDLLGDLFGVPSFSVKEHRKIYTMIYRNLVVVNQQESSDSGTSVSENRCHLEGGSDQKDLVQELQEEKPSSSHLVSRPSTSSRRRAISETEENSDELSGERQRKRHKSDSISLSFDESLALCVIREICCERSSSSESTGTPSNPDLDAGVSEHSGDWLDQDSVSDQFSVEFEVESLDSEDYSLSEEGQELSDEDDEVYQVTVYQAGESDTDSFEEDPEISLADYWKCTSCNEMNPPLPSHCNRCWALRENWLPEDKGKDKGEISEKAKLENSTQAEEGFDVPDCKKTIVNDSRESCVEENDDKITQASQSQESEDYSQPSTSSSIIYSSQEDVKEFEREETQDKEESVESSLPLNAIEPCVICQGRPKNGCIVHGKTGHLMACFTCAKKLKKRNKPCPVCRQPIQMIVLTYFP
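Timing – 2 h compound exposure at 37 °C · Assay system – mammalian cells stably expressing self-ubiquitinating, self-degrading MDM2 E3–luciferase fusion · Amount – 2000 cells seeded into each well · Measure – % luminescence enhancement versus blank-corrected plate control mean · Measured by – SteadyLite luminescence, 15 min reagent step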
Yeast life ext = yeast lifespan extension; S. cerevisiae growth with nicotinamide, OD615; deaD strain in restrictive glucose medium; inhibition of the nicotinamide effect, % at 10 µM; 130,000 tested, 0.68% active;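 active = inhibition above a set limit, placed 3 SD over the median of all compounds, cut at about 26% in these data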;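 also: 0% = nicotinamide-treated wells and 100% = cells grown without nicotinamide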
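Buffer or medium: CSMM-D glucose medium, restrictive; test system: modified budding yeast, DeaD strain; compound: single dose 10 µM compound, 0.25% DMSO; schedule: culture preincubation 4 h, compound exposure 48 h, both 30 °C; detection: optical density (absorbance) at 615 nm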
INS promoter inh = TRM-6 insulin promoter activity inhibition; TRM-6 cells, insulin promoter-eGFP reporter, imaging; reporter expression induced with tamoxifen; inhibition, % at 2 µM; 130,000 tested, 0.9% active; AID 1273;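 active = inhibition above the mean plus 3 SD, with well images judged a real hit on visual review, cut at about 60% in these data, passing the limit was not always enough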
RAM network inh = blocks the yeast RAM network. S. cerevisiae dse1pr::URA3 reporter, 5-FOA growth OD615, 2 d; analog-sensitive cbk1-as2 kinase mutant strain. inhibition, % at 50 µM. 190,000 tested, 1.8% active. AID 868;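 active = inhibition above a set limit, 3 SD over mean compound inhibition, cut at about 8.4% in these data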;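 also: 0% = DMSO-only wells with no growth and 100% = 10 µM 1-NA-PP1 full growth; inhibition rescues growth on 5-FOA so higher OD means more RAM inhibition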
Starred values were filed as active, the others as inactive; i = inactive; x = no result given.

SMILES	BB579 growth dn	Measles CPE	Mdm2 ligase inh	Yeast life ext	INS promoter inh	RAM network inh
COC(=O)c1cc2ccc(OC)c(OC)c2c(=O)s1	33.1	24.3*	1.5	-7.7	50.0	0.7
Cc1cccc(OCCCCc2c(C)n[nH]c2C)c1C	69.1*	4.5	-15.6	-19.3	0.0	-0.3
COCCNC(=O)c1ccc(NC(C)=O)cc1	-70.5	51.8*	-11.7	-3.5	-3.2	1.8
CCOc1ccc(NC(=S)N2CCN(C/C=C/c3ccccc3)CC2)cc1	x	x	3.0	x	x	-1.2
CC1CC(C)CN(C(=O)c2cccc(S(=O)(=O)Nc3cc(C(F)(F)F)ccc3Cl)c2)C1 (stereo not given)	-21.9	6.8	-14.6	32.0*	50.0	4.9
CC(=O)Nc1cc(-c2ccc(Cl)cc2)[nH]n1	x	x	-15.3	x	8.3	0.0
c1ccc(-c2nc(NCc3ccco3)c3oc4ccccc4c3n2)cc1	-50.5	-0.1	10.1	-7.9	-13.9	11.2*
CCc1ccc2c(c1)c(N=NC1=NC(=O)CS1)c(O)n2C	-30.8	3.8	0.7	-20.9	79.1*	4.7
CC(C)CC(=O)Nc1ccccc1-c1nnn(CC(=O)N2CCOCC2)n1	-57.2	26.9	-13.7	-8.9	2.8	3.1
CCCNC(=O)Cn1cnc2sc(C(=O)Nc3cc(OC)c(OC)c(OC)c3)c(C)c2c1=O	-19.5	6.3	2.9	5.2	x	2.2
O=C(NS(=O)(=O)Oc1cccc(Cl)c1Cl)OC[C@@H]1CCCN2CCCCC12 (stereo not given in full)	-55.1	7.2	-20.1	-2.3	-50.0	2.3
CCCNc1nc(N2CCOCC2)nc(N2CCOCC2)n1	-47.3	8.1	-6.0	-18.3	-36.1	0.1
Cc1nn(CC(=O)Nc2cccnc2)c(C)c1[N+](=O)[O-]	x	x	-11.7	x	x	-1.0
COc1ccc(OC)c(-c2csc(N(Cc3ccco3)C(=O)c3cccs3)n2)c1	-16.0	18.6	-15.6	-9.0	-2.9	9.1*
COc1ccc(C(=O)SC2=NCCS2)cc1	-39.0	9.4	-0.8	x	60.0	-0.8
CCOc1ccc(C)cc1S(=O)(=O)n1ccc(C)n1	-41.5	16.0	-3.1	19.1	6.2	1.1
O=C(NCc1nc2ccccc2[nH]1)c1cc2ccccc2oc1=O	-32.3	86.1*	-5.6	-9.6	x	-0.4
O=C(NC(=S)Nc1ccc(N2CCOCC2)cc1)c1ccccc1	x	x	3.1	x	x	0.1
O=C(NNc1ccc([N+](=O)[O-])cc1)C1CC1c1ccccc1 (stereo not given)	-51.8	22.8*	12.0	2.2	6.7	1.8
Nc1nsc2ccccc12	46.0*	5.5	-14.1	-7.7	0.0	0.1
COCCNC(=O)c1ccc(CN2CCOCC2)cc1	-38.7	13.7	-8.0	x	44.4	2.8
Cn1c2c(c(=O)[nH]c1=O)C(c1cccc(O)c1)C1=C(N2)c2ccccc2C1=O (stereo not given)	x	x	-12.1	x	x	3.0
CCOC(=O)c1ccc(NC(=O)CCC(=O)OC)cc1	15.3	12.4	9.4	-6.4	x	1.0
C=CCOC(=O)C(C#N)c1nc2ccccc2nc1N1CCN(c2ccccc2OC)CC1 (stereo not given)	-42.9	5.9	-1.9	-0.2	-71.9	2.3
O=C(O)CCCC(=O)Nc1cccc(C(F)(F)F)c1	-24.5	21.9	-16.8	-5.4	x	0.1
SMILES	BB579 growth dn	Measles CPE	Mdm2 ligase inh	Yeast life ext	INS promoter inh	RAM network inh
O=C(CN1CCN(C(=O)C2COc3ccccc3O2)CC1)Nc1ccccc1 (stereo not given)	x	x	-18.1	x	x	x
CCOc1ccc(NS(=O)(=O)c2ccc(C)c(C(=O)NCCCn3ccnc3)c2)cc1	x	x	-5.9	x	x	1.4
Cc1cc(C)nc(NS(=O)(=O)c2ccc(NC(=O)CCN3C(=O)c4ccccc4C3=O)cc2)n1	5.9	1.7	-4.0	37.9*	-14.3	0.1
O=C(Nc1ccccc1C(=O)O)c1ccc(Br)c(S(=O)(=O)NCc2ccccc2)c1	x	x	-14.5	x	-223.8	10.7*
CCOc1ccc(-n2c(=S)sc3c(=O)[nH]c(SCC(=O)NCC4CCCO4)nc32)cc1 (stereo not given)	-52.0	10.1	0.8	8.9	-50.0	8.7*
COc1cccc(N(C(=O)CCl)C(C(=O)NCCc2ccccc2)c2cccs2)c1 (stereo not given)	-31.8	0.7	-15.1	4.8	-163.2	9.2*
O=C(CCN1C(=O)c2ccccc2C1=O)Nc1ccc(-c2nc3ccccc3s2)cc1	-21.3	x	-16.0	1.0	21.9	8.9*
COc1ccc(/C=N/n2cncn2)cc1Cn1nc(C)c([N+](=O)[O-])c1C	x	x	-4.5	x	x	x
COc1ccccc1OCC(=O)NNC(=O)c1cccs1	-39.1	5.8	-9.5	33.3*	4.0	1.8
CC(C)C1C(c2ccccc2)N(C)C(c2ccccc2)CC1(O)c1ccccc1 (stereo not given)	-69.4	5.2	-1.6	46.2*	x	0.0
O=S1(=O)C=C(Oc2ccc(F)cc2)c2ccccc21	-16.5	37.6	-18.1	-12.2	44.4	-0.3
COC(=O)CN=Cc1c(O)n(-c2ccc(Cl)cn2)c(=O)c2ccccc12	x	x	-8.0	x	x	0.2
Cc1ccc(NC(=O)/C(C#N)=C/c2ccc(C)s2)c(C)c1	-25.1	14.1	-6.2	-3.1	13.0	3.6
CCCCn1c(SCC(=O)Nc2nccs2)nc2ccccc2c1=O	-58.3	3.5	0.3	-19.1	16.7	2.6
CCn1c(SCC(=O)Nc2nc3ccc(OC)cc3s2)nc2c1c(=O)n(C)c(=O)n2C	-34.8	27.5*	21.5	-4.1	-37.0	1.9
Cc1cc(C)c(S(=O)(=O)Nc2ccc(O)cc2)c(C)c1	16.8	1.4	-6.8	-8.5	-73.3	-0.9
COC(=O)[C@@H](NC(=O)Nc1ccc(C(C)=O)cc1)C(C)C	-25.8	104.2*	-4.3	-6.2	x	1.7
COc1ccc(-c2nc(CN3CCCCC3c3nccn3C)c(C)o2)c(C)c1C (stereo not given)	x	x	-9.6	x	-52.4	1.6
CC(=O)Nc1nc2ccccc2n1CCN1CCOCC1	-2.8	19.6	2.5	x	-2.8	0.9
O=C1NC2(CCCCC2)N=C1c1ccc(Br)cc1	-33.9	64.5*	-14.4	-13.0	14.3	2.9
COc1cc(C(=O)NC(=S)NNC(=O)c2cnccn2)cc(OC)c1OC	88.1*	12.9	-23.3	8.7	-40.0	-0.5
Cn1nnnc1SCC(=O)Nc1ccc(S(=O)(=O)N2CCOCC2)cc1	x	x	-11.8	x	x	x
O=c1[nH]c(N2CCCCC2)nc2ncn(Cc3ccccc3)c12	x	x	-7.0	x	x	x
Cn1c(=O)[nH]c(=O)c2c1nc(N1CCOCC1)n2CCCSc1ncccn1	1.8	16.9	-11.8	8.2	6.5	0.9
N/C(Cc1ccc(Cl)cc1)=N\OC(=O)c1cccc2ccccc12	99.0*	1.8	-7.3	-11.3	-56.8	1.5
O=C1c2ccccc2-c2onc3ccc(NCCCn4ccnc4)c1c23	-44.4	6.6	-4.0	79.7*	-56.8	37.9*
